Consider 3 molecules from ChEMBL document CHEMBL3259629, “Discovery and optimization of piperidyl-1,2,3-triazole ureas as potent, selective, and in vivo-active inhibitors of α/β-hydrolase domain containing 6 (ABHD6)” (J Med Chem, 2013).

pIC50: −log10 of the molar value. The source made the active and inactive calls. No cut-off for these calls is given here.

Experiment [1] addresses Acyl-protein thioesterase 1 (Mus musculus) (UniProt P97823). Nature of the experiment: Inhibition of FP-rhodamine-labelled recombinant mouse LYPLA1 at 10 uM preincubated for 30 mins followed by FP-rhodamine labelling measured after 30 mins by gel-based competitive ABPP assay.
Experiment [2] addresses Acyl-protein thioesterase 2 (Mus musculus) (UniProt Q9WTL7). Nature of the experiment: Inhibition of FP-rhodamine-labelled recombinant mouse LYPLA2 at 10 uM preincubated for 30 mins followed by FP-rhodamine labelling measured after 30 mins by gel-based competitive ABPP assay.
The subject of experiment [3] is Mus musculus. Nature of the experiment: In vivo inhibition of ABHD6 in C57Bl/6 mouse liver at 1 mg/kg, ip after 4 hrs by HT-10-labelled gel-based competitive ABPP assay. In kind it is functional, organism-based. Further details: dose 1 mg/kg. The essentials: (§1)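 C57Bl/6 mice dosed i.p. at 0.1, 0.5 or 1 mg kg⁻¹ in 18:1:1 saline/ethanol/PEG40 (ethoxylated castor oil), 10 μL g⁻¹. Killed after 4 hr under isoflurane by cervical dislocation. Brain and liver membrane fractions (100,000 × g) labelled with FP-rhodamine or HT-01 (1 μM, 30 min, 37 °C), then SDS-PAGE and in-gel fluorescence scanning. Liver ABHD6 read from HT-01 gels.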

Experiment [4] concerns Mus musculus. Kind of experiment: In vivo inhibition of ABHD6 in C57Bl/6 mouse brain at 1 mg/kg, ip after 4 hrs by HT-10-labelled gel-based competitive ABPP assay. Type of experiment: functional, organism-based. Further details: dose 1 mg/kg. The essentials:
as §1

For experiment [5], the system named is Mus musculus. Nature of the experiment: In vivo inhibition of carboxylesterase-1 in C57Bl/6 mouse liver at 0.1 to 1 mg/kg, ip after 4 hrs by FP-rhodamine-labelled gel-based competitive ABPP assay. In kind it is functional, organism-based. The method in brief: as §1
Experiment [6] concerns Mus musculus. Kind of experiment: In vivo inhibition of carboxylesterase-1 in C57Bl/6 mouse brain at 0.1 to 1 mg/kg, ip after 4 hrs by FP-rhodamine-labelled gel-based competitive ABPP assay. Type of experiment: functional, organism-based. The method in brief: as §1
Experiment [7] deals with T1, Monoacylglycerol lipase ABHD6 (Mus musculus, UniProt Q8R2Y0).
T1 sequence (Q8R2Y0 whole entry): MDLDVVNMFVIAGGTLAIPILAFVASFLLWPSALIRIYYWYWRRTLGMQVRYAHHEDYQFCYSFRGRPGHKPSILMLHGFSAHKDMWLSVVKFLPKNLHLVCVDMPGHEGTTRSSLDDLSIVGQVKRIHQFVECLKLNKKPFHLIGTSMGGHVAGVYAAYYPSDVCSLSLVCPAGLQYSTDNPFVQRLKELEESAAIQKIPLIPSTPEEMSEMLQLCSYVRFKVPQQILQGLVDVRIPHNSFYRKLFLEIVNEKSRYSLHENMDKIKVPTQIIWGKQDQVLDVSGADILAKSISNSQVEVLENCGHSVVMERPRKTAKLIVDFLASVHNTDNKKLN

Experiment [8] addresses T2, Fatty-acid amide hydrolase 1 (Mus musculus) (UniProt O08914).
T2 sequence (whole entry): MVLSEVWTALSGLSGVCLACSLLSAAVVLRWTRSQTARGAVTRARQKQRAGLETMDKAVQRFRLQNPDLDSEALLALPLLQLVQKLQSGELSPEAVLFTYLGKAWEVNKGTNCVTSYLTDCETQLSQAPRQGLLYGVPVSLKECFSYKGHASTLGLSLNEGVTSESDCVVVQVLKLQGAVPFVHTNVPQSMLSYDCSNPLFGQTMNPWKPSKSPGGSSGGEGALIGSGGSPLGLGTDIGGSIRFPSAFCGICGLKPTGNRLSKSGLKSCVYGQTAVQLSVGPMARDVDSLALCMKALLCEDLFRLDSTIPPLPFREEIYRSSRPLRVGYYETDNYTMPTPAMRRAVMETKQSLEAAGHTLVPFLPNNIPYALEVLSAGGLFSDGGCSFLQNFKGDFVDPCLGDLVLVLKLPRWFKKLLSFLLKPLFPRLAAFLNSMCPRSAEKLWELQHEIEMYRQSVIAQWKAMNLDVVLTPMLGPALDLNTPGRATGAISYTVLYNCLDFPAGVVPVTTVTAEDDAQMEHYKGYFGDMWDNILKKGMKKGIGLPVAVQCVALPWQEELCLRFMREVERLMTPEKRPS
Nature of the experiment: Inhibition of mouse brain FAAH at 10 uM after 30 mins by FP-rhodamine ABPP-based SDS-PAGE analysis relative to control.

For experiment [9], the system named is Mus musculus. Nature of the experiment: In vivo inhibition of FAAH in C57Bl/6 mouse brain at =>10 mg/kg, po after 4 hrs by FP-rhodamine/HT-10-labelled gel-based competitive assay.
Experiment [10] deals with T1, Monoacylglycerol lipase ABHD6. Kind of experiment: Inhibition of ABHD6 in FP-rhodamine-labelled mouse brain membrane preincubated for 30 mins followed by FP-rhodamine labelling measured after 30 mins by gel-based competitive ABPP assay.
Experiment [11] concerns Mus musculus. Nature of the experiment: In vivo inhibition of ABHD6 in C57Bl/6 mouse liver at 5 to 10 mg/kg, ip after 4 hrs by FP-rhodamine/HT-10-labelled gel-based competitive assay. In kind it is functional, organism-based. The method in brief:
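C57Bl/6 mice dosed i.p. at 1–40 mg kg⁻¹ in 18:1:1 saline/ethanol/PEG40, 10 μL g⁻¹, for 4 hr, then killed. Brain and liver membrane proteomes labelled with FP-rhodamine or HT-01 (1 μM, 30 min, 37 °C) and resolved by SDS-PAGE with in-gel fluorescence scanning.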

Experiment [12] concerns Mus musculus. Nature of the experiment: In vivo inhibition of ABHD6 in C57Bl/6 mouse liver at 10 to 40 mg/kg, po after 4 hrs by FP-rhodamine/HT-10-labelled gel-based competitive assay. In kind it is functional, organism-based.
Experiment [13] relates to Mus musculus. Nature of the experiment: In vivo inhibition of carboxylesterase-1 in C57Bl/6 mouse liver at 40 mg/kg, po after 4 hrs by FP-rhodamine-labelled gel-based competitive ABPP assay. In kind it is functional, organism-based. Also noted: dose 40 mg/kg.
In experiment [14] the test system is Mus musculus. Nature of the experiment: In vivo inhibition of ABHD6 in C57Bl/6 mouse brain at 20 mg/kg, ip after 4 hrs by FP-rhodamine/HT-10-labelled gel-based competitive assay. The following applies: C57Bl/6, Brain.
Experiment [15] has as its system Mus musculus. Nature of the experiment: In vivo inhibition of ABHD6 in C57Bl/6 mouse brain at 0.1 to 1 mg/kg, ip after 4 hrs by HT-10-labelled gel-based competitive ABPP assay. Type of experiment: functional, organism-based. The essentials:
as §1

Experiment [16] deals with Mus musculus. Kind of experiment: In vivo inhibition of DDH2 in C57Bl/6 mouse liver and bain at 0.1 to 1 mg/kg, ip after 4 hrs by FP-rhodamine-labelled gel-based competitive ABPP assay. In kind it is functional, organism-based. The essentials:
as §1

The test system of experiment [17] is Mus musculus. Nature of the experiment: In vivo inhibition of DAGLbeta in C57Bl/6 mouse liver and bain at 0.1 to 1 mg/kg, ip after 4 hrs by FP-rhodamine-labelled gel-based competitive ABPP assay. Type of experiment: functional, organism-based. The method in brief: as §1
Experiment [18] deals with Mus musculus. Kind of experiment: In vivo inhibition of PLA2G7 in C57Bl/6 mouse liver and bain at 0.1 to 1 mg/kg, ip after 4 hrs by FP-rhodamine-labelled gel-based competitive ABPP assay. Type of experiment: functional, organism-based. The essentials: as §1
Experiment [19] concerns Mus musculus. Nature of the experiment: In vivo inhibition of FAAH in C57Bl/6 mouse liver and bain at 0.1 to 1 mg/kg, ip after 4 hrs by FP-rhodamine-labelled gel-based competitive ABPP assay. In kind it is functional, organism-based. The method in brief: as §1
Experiment [20] has as its system Mus musculus. Kind of experiment: In vivo inhibition of MGLL in C57Bl/6 mouse liver and bain at 0.1 to 1 mg/kg, ip after 4 hrs by FP-rhodamine-labelled gel-based competitive ABPP assay. Type of experiment: functional, organism-based. The essentials:
as §1

Sequence of Acyl-protein thioesterase 2 (Mus musculus) (Q9WTL7 whole entry): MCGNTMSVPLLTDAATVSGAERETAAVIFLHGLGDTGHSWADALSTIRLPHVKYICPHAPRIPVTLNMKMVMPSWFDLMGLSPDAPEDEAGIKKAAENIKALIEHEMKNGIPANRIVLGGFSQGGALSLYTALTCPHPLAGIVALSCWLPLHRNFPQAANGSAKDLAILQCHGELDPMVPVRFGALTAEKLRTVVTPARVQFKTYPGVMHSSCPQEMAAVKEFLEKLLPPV
Sequence of Acyl-protein thioesterase 1 (Mus musculus) (P97823 whole entry): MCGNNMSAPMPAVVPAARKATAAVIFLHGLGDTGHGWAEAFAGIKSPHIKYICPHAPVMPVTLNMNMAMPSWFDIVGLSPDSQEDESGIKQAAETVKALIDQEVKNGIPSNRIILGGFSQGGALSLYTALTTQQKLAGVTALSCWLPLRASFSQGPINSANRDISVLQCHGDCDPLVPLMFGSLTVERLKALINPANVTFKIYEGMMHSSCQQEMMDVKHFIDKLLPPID

As a reminder, the pIC50 is −log10 of the IC50, conventionally taken in molar units. A higher pIC50 goes with a small IC50. For the molecule `O=C(N1CCCCC1c1ccccc1)n1cc(-c2ccc(-c3cccc(CO)c3)cc2)nn1` (racemic), the inhibition result in [1], in experiment [2], in experiment [3], in experiment [4], in experiment [5] and in experiment [6] was “Active” throughout. Besides, the inhibition result in experiment [8] and in [9] was “Active” each time. Also, the pIC50 in experiment [7] is 9.62.

Usually inhibition in vivo stands for the change of the read-out against control, counted positive when it falls. For the molecule `O=C(c1cccc(-c2ccc(-c3cn(C(=O)N4CCCCC4c4ccccc4)nn3)cc2)c1)N1CCCCC1` (racemic), the inhibition entry in [1], in experiment [2], in [11], in experiment [12] and in [13] was “Active” in each case. Moreover, in [10], the pIC50 is 8.89. In [14], the inhibition in vivo at 20 mg/kg is > 70%.

Turning to `O=C(O)c1cccc(-c2ccc(-c3cn(C(=O)N4CCCCC4Cc4ccccc4)nn3)cc2)c1` (racemic), the inhibition entry in experiment [3], in experiment [8] and in experiment [9] was “Active” throughout. Further, the inhibition entry in experiment [15], in [5], in [6], in experiment [16], in [17] and in experiment [18] was “inactive” in each case. For the same molecule, the inhibition entry in [19] and in experiment [20] was “inactive” in each case.
